The text below walks through data of ChEMBL document CHEMBL1146227, “Metabolically labile cannabinoid esters: a 'soft drug' approach for the development of cannabinoid-based therapeutic drugs” (Bioorg Med Chem Lett, 2007).

SMILES strings stand for the structures.

In one assay the target is Cannabinoid receptor 1 (Homo sapiens, UniProt P21554). Description: Displacement of [3H]CP-55940 from human CB1 receptor.
Chain of Cannabinoid receptor 1 (P21554 whole entry): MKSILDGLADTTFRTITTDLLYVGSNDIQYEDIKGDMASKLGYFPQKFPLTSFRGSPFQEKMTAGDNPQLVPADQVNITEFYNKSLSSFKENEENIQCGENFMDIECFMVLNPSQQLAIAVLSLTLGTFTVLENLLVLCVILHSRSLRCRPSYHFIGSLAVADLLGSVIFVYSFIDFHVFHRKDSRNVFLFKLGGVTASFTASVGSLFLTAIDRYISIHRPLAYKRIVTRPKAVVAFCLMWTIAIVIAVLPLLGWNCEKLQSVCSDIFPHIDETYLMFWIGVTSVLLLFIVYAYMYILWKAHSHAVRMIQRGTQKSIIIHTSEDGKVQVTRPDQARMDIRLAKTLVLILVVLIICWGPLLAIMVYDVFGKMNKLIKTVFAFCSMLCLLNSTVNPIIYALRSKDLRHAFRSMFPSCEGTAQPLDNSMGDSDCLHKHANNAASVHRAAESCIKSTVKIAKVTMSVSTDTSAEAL
As a reminder, the Ki is a measure of affinity in units of concentration, obtained from inhibition or displacement. A higher Ki goes with a looser hold on the target. With `Cc1cc(C)cc(-c2c(O)cc(C(=O)O)cc2O)c1`, the Ki was greater than 10 µM.
Compound `COc1cc(C(=O)O)cc(OC)c1-c1cc(C)cc(C)c1` showed a Ki greater than 10 µM.
On the same count and under the same terms, with `CCCCCOC(=O)c1cc(O)c(-c2cc(C)cc(C)c2)c(O)c1` the figure was 2 µM; with `CCCCCOC(=O)c1cc(O)c(-c2cc(C)cc(C)c2)c(OC)c1`, 1.4 µM.
Same read-out and setting: the result for `COC(=O)c1cc(O)c(-c2cc(C)cc(C)c2)c(OC)c1` reads greater than 10 µM; that for `COC(=O)c1cc(O)c(-c2cc(C)cc(C)c2)c(O)c1`, greater than 10 µM; that for `COc1cc(C(=O)O)cc(O)c1-c1cc(C)cc(C)c1`, greater than 10 µM.
The same measure, in the same setting: the result for `CCCCCOC(=O)c1cc(O)c(-c2ccccc2)c(O)c1` reads greater than 10 µM; that for `CCCCCOC(=O)c1cc(OC)c(-c2cc(C)cc(C)c2)c(OC)c1`, greater than 10 µM.
Take `CCCCOC(=O)c1cc(O)c(-c2cc(C)cc(C)c2)c(O)c1`: affinity was put at a Ki of 2.6 µM.

The target of another assay is Cannabinoid receptor 2 (Homo sapiens, UniProt P34972). Kind of assay: Displacement of [3H]CP-55940 from human CB2 receptor. The procedure, abridged: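 HEK cells transfected with human recombinant CB2 used for competition binding against [3H]CP-55,940 (Kd 0.31 nM) at 0.084 nM with increasing test compound concentrations; Ki derived from IC50 via Cheng-Prusoff equation; means of at least three separate experiments run in duplicate.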
Chain of Cannabinoid receptor 2 (P34972 whole entry): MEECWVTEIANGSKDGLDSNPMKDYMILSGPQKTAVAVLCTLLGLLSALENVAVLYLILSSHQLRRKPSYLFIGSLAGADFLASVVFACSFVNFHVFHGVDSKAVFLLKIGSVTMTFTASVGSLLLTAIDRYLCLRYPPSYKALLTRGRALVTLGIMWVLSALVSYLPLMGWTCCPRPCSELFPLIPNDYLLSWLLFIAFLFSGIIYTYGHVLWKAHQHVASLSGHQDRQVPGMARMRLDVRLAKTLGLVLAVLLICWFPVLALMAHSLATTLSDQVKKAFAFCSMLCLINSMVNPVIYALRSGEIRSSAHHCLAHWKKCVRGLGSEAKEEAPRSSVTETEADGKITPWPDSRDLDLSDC
(In general: Loss of bound radioactivity is the signal in a displacement assay; it reports binding, not function.)
`Cc1cc(C)cc(-c2c(O)cc(C(=O)O)cc2O)c1` came in with a Ki greater than 10 µM.
`COc1cc(C(=O)O)cc(OC)c1-c1cc(C)cc(C)c1` yielded an inhibition constant Ki greater than 10 µM.
`CCCCCOC(=O)c1cc(O)c(-c2cc(C)cc(C)c2)c(O)c1` yielded a Ki greater than 1.1 µM.
Same read-out and setting: with `CCCCCOC(=O)c1cc(O)c(-c2cc(C)cc(C)c2)c(OC)c1` the figure was 0.27 µM; with `COC(=O)c1cc(O)c(-c2cc(C)cc(C)c2)c(OC)c1`, greater than 6.4 µM.
Same read-out and setting: the result for `COC(=O)c1cc(O)c(-c2cc(C)cc(C)c2)c(O)c1` reads greater than 4.5 µM; that for `COc1cc(C(=O)O)cc(O)c1-c1cc(C)cc(C)c1`, greater than 10 µM; that for `CCCCCOC(=O)c1cc(O)c(-c2ccccc2)c(O)c1`, greater than 4 µM.
On the same count and under the same terms, with `CCCCCOC(=O)c1cc(OC)c(-c2cc(C)cc(C)c2)c(OC)c1` the figure was greater than 10 µM.
Compound `CCCCOC(=O)c1cc(O)c(-c2cc(C)cc(C)c2)c(O)c1` registered an inhibitory constant (Ki) greater than 3.2 µM.
